# Measurements: publication PMC4716096 (Kidney Research and Clinical Practice, 2012)
# Key:
# [1] = n-octanol versus water; cited from earlier work
# [2] = transplant recipient group with a high BMI; cited from earlier work
# [3] = Pharmacokinetic profile of tacrolimus; format: in vivo, human; details: dose-adjusted whole-blood concentrations; P=0.024 and 0.031
# Outline: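 Stable Korean kidney recipients (n=18; ≥20 y, ≥6 months post-transplant, creatinine <2.0 mg/dL) on steroid/mycophenolate/tacrolimus, trough-targeted 5–10 ng/mL. Fasting; whole blood drawn pre-morning dose (C0) and at 1–4 h post-dose; mass spectrometry. AUC0–4 by linear trapezoidal rule; values dose-adjusted. Lean/fat mass by bioelectrical impedance; groups split at median, compared by Mann-Whitney U (P<0.05).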
smiles,measurement,setting,value
C=CC[C@@H]1/C=C(\C)C[C@H](C)C[C@H](OC)[C@H]2O[C@@](O)(C(=O)C(=O)N3CCCC[C@H]3C(=O)O[C@H](/C(C)=C/[C@@H]3CC[C@@H](O)[C@H](OC)C3)[C@H](C)[C@@H](O)CC1=O)[C@H](C)C[C@@H]2OC [tacrolimus],partition coefficient of tacrolimus in n-octanol relative to water,[1],1000 fold
same,tacrolimus levels,[2],higher than 15 ng/mL
same,C0 and C4 in the high-fat group compared with the low-fat group,[3],significantly elevated
